From PMC6044781 (ACS Omega, 2017)
Like-named read-outs stand apart in the source and are kept apart here.

Assays:
[1] = test system: h-telo 22-mer quadruplex (DNA, G4) AGGGTTAGGGTTAGGGTTAGGG; assay: ITC; settings: 25 mM KCl; 10 mM sodium cacodylate, 0.5 mM EDTA, pH 7.0, 25 °C
[2] = test system: h-telo 12-mer quadruplex (DNA, G4) TAGGGTTAGGGT; assay: ITC; settings: 25 mM KCl; 10 mM sodium cacodylate, 0.5 mM EDTA, pH 7.0, 25 °C
[3] = test system: F22T (5′-fluorescein-AGGGTTAGGGTTAGGGTTAGGG-3′-TAMRA) G-quadruplex; assay: FRET melting assay, F22T; format: binding, human; settings: 2 μM ligand; for ΔTm F22T: no competitor; for ΔTm F22TComp22: with competitor complementary strand Compl 22
In short: (§1)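 Dual-labelled oligos (5′-fluorescein/3′-TAMRA) at 0.25 μM in 10 mM sodium cacodylate, 0.5 mM EDTA, 25 mM KCl, pH 7.0, with or without 2 μM test compound. For competitor runs, each oligo was preincubated 24 h at 25 °C with 2 μM unlabelled complementary strand. Excitation 480 nm, emission 520 nm, read at 1 °C steps from 25 to 95 °C with 60 s equilibration per reading. ΔTm is the average of three determinations.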

[4] = test system: F12T (5′-fluorescein-TAGGGTTAGGGT-3′-TAMRA) G-quadruplex; assay: FRET melting assay, F12T; format: binding, human; settings: 2 μM ligand; for ΔTm F12T: no competitor; for ΔTm F12TComp12: with competitor complementary strand Compl 12
In short: as §1

[5] = test system: h-telo 22-mer quadruplex; assay: ITC with h-telo 22-mer quadruplex; format: binding, human; settings: for binding equilibrium constants from microcalorimetry: h-telo 22-mer quadruplex; for binding constant Ka × 10^6: h-telo 22-mer, 25 °C
In short: (§2)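 Isothermal titration calorimetry at 25 °C in cacodylate/EDTA/KCl buffer, pH 7.0; solutions degassed under vacuum (160 mbar, 10 min). Test compound at 4 × 10^-4 M was injected in 5–10 μL aliquots (20 s each, 240 s apart, 60 s initial delay, 381 rpm) into DNA: 22-mer and 26-mer duplex at 1.0 × 10^-5 M, 12-mer at 0.5 × 10^-5 M. Dilution heat was subtracted and data fitted to a single-site model. Ka is mean ± SD of three runs.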

[6] = test system: h-telo 12-mer quadruplex; assay: ITC with h-telo 12-mer quadruplex; format: binding, human; settings: 25 °C, BMSG-SH-3: first line of two
In short: as §2

[7] = test system: duplex DNA 26-mer; assay: ITC with duplex DNA 26-mer; format: binding; settings: for binding constant Ka × 10^6: duplex DNA 26-mer, 25 °C
In short: as §2

[8] = test system: h-telo 22-mer quadruplex; assay: SPR with h-telo 22-mer; format: binding, human; settings: for KA: h-telo 22-mer, 25 °C, error ±15%; for KA h-telo 22/KA dsDNA: selectivity 22-mer quadruplex over DNA duplex, SPR
In short: (§3)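 Surface plasmon resonance on streptavidin chips carrying 5′-biotin-T9-linked 22-mer telomeric or 26-mer duplex DNA, annealed at 95 °C and slowly cooled in 10 mM HEPES, 100 mM KCl, 0.005% IGEPAL, pH 7.4. Surfaces equilibrated 2 h at 20 μL/min, 25 °C. Test compound (1.0 × 10^-9 to 10^-6 M) injected for 300 s in random order; regeneration with 1 M NaCl in 50 mM NaOH. Sensorgrams fitted to a two-site model. Selectivity is the ratio of G4 to duplex binding constants. Triplicate runs, mean ± SEM.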

[9] = test system: duplex DNA 26-mer; assay: SPR with duplex DNA 26-mer; format: binding; settings: 25 °C, error ±15%
In short: as §3

[10] = test system: telomerase (from A549 cells); assay: TRAP-Lig assay; format: biochemical, human; settings: read-out: TRAP assay IC50; telomerase inhibition, ligand 1–50 μM
[11] = test system: A549 cells; assay: MTT cell survival assay, A549; format: cell-based; settings: Homo sapiens
In short: (§4)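 MTT survival assay: cells treated with increasing concentrations of test compound for 48 or 72 h at 37 °C. Medium was then replaced with fresh medium containing MTT for 4 h, formazan dissolved in DMSO, and absorbance read at 570 nm. IC50 determined at each time point.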

[12] = test system: HeLa cells; assay: MTT cell survival assay, HeLa; format: cell-based; settings: Homo sapiens
In short: as §4

[13] = test system: HEK 293T cells; assay: MTT cell survival assay, HEK 293T; format: cell-based; settings: Homo sapiens
In short: as §4

[14] = test system: HeLa cells; assay: Cell cycle analysis by flow cytometry; format: cell-based, human; settings: 1 μM, 24 h; for G2/M phase arrest (G2): control 7.6%
[15] = test system: HeLa cells; assay: Annexin V-FITC/PI apoptosis assay; format: cell-based, human; settings: 1 μM, 24 h
In short: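 HeLa cells seeded at 2 × 10^5 per 60 mm plate and treated with test compound at 1 μM. After 24 h, cells were harvested, washed twice in PBS and resuspended at 1 × 10^6 cells/mL in kit buffer. Annexin V-FITC/PI staining for 15 min in the dark at room temperature; Annexin V–FITC labelling quantified. Values are mean ± SEM.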

[16] = test system: 26-mer duplex DNA (DNA, duplex) CAATCGGATCGAATTCGATCCGATTG; assay: ITC; settings: 25 mM KCl; 10 mM sodium cacodylate, 0.5 mM EDTA, pH 7.0, 25 °C
[17] = A549, 48 h, read-out: IC50 at 48 h
[18] = A549, 72 h, read-out: IC50 at 72 h

| SMILES | Ka [1] | Ka [2] | ΔTm F22T [3] [°C] | ΔTm F22TComp22 [3] [°C] | ΔTm F12T [4] [°C] | ΔTm F12TComp12 [4] [°C] | binding equilibrium constants from microcalorimetry [5] [µM] | binding constant Ka × 10^6 [5] | binding constant Ka × 10^6 [6] | binding constant Ka × 10^6 [7] | KA [8] | KA h-telo 22/KA dsDNA [8] | KA [9] | Kd [9] [µM] | IC50 [10] [µM] | IC50 [11, 17] [µM] | IC50 [11, 18] [µM] | IC50 ([12]; 48 h, read-out: IC50 at 48 h) [µM] | IC50 ([12]; 72 h, read-out: IC50 at 72 h) [µM] | IC50 ([13]; 48 h, read-out: IC50 at 48 h) [µM] | further results |
| --- | --- | --- | --- | --- | --- | --- | --- | --- | --- | --- | --- | --- | --- | --- | --- | --- | --- | --- | --- | --- | --- |
| CN1CCN(CCCN2C(=O)c3ccc4c5c(ccc(c35)C2=O)C(=O)N(CCCN2CCN(C)CC2)C4=O)CC1 [ALI-C3, 2,7-Bis(3-(4-methylpiperazin-1-yl)propyl)benzo[lmn][3,8]phenanthroline-1,3,6,8 (2H,7H)tetraone] | 6.35 ± 0.26 × 10^6 M^-1 | 0.61 ± 1.82 × 10^6 M^-1 | 9 ± 1.2 | 11 ± 0.6 | 5 ± 0.8 | 7 ± 0.5 | 6.35 | 6.35 ± 0.26 10^6 M^–1 | 0.61 ± 1.82 10^6 M^–1 | 0.03 ± 0.10 10^6 M^–1 | 8.7 × 10^6 M^–1 | 87.0 | 0.1 × 10^6 M^–1 | 17.1 | > 50 | 1.8 | 1.4 | 2.4 | 2.1 | 12.2 | IC50 ([13]; 72 h, read-out: IC50 at 72 h): 8.9 µM; G2/M phase arrest (G2) [14]: 15.7%; apoptotic cells (Annexin V–FITC positive cells) [15]: 35% |
| CN1CCN(c2ccc3nc(-c4ccc(N5C(=O)c6ccc7c8c(ccc(c68)C5=O)C(=O)N(c5ccc(-c6nc8ccc(N9CCN(C)CC9)cc8[nH]6)cc5)C7=O)cc4)[nH]c3c2)CC1 [BBZ-ARO, 2,7-Bis(4-(6-(4-methylpiperazin-1-yl)-1H-benzo[d]imidazol-2-yl)phenyl)benzo[lmn][3,8]phenanthroline-1,3,6,8(2H,7H)-tetraone] | 8.47 ± 0.65 × 10^6 M^-1 | 6.63 ± 2.39 × 10^6 M^-1 | 14 ± 0.5 | 16 ± 1.6 | 13 ± 1.4 | 15 ± 0.5 | 8.47 | 8.47 ± 0.65 10^6 M^–1 | 6.63 ± 2.39 10^6 M^–1 | 0.05 ± 0.65 10^6 M^–1 | 9.5 × 10^7 M^–1 | 158.3 | 0.6 × 10^6 M^–1 | 36.6 | 4.56 | 26.4 | 19.7 | 24.7 | 20.5 | 77.9 | Ka [16]: 0.05 ± 0.65 × 10^6 M^-1; affinity (ITC) ([5]; 22-mer quadruplex): 8.4 × 10^6 M^–1; binding affinity (ITC) ([7]; duplex DNA): 5.0 × 10^4 M^–1; IC50 ([13]; 72 h, read-out: IC50 at 72 h): 63.4 µM; sub-G1 phase accumulation ([14]; control 0.2%): 7.3%; G2/M phase arrest (G2) [14]: 15.8%; apoptotic cells (Annexin V–FITC positive cells) [15]: 74% |
| CN1CCN(c2ccc3nc(CN4C(=O)c5ccc6c7c(ccc(c57)C4=O)C(=O)N(Cc4nc5ccc(N7CCN(C)CC7)cc5[nH]4)C6=O)[nH]c3c2)CC1 [BBZ-AROCH2, 2,7-Bis((6-(4-methylpiperazin-1-yl)-1H-benzo[d]imidazol-2-yl)methyl)benzo[lmn]-[3,8]-phenanthroline-1,3,6,8(2H,7H)-tetraone] | 3.41 ± 0.22 × 10^6 M^-1 | 0.89 ± 0.11 × 10^6 M^-1 | 7 ± 0.7 | 9 ± 0.5 | 8 ± 0.4 | 10 ± 1.6 | 3.41 | 3.41 ± 0.22 10^6 M^–1 | 0.89 ± 0.11 10^6 M^–1 | 0.88 ± 0.63 10^6 M^–1 | 1.4 × 10^6 M^–1 | 3.5 | 0.4 × 10^6 M^–1 | 55.2 | > 50 | 79.5 | 74.8 | 92.7 | 86.5 | > 100 | Ka [16]: 0.88 ± 0.63 × 10^6 M^-1; IC50 ([13]; 72 h, read-out: IC50 at 72 h): > 100 µM; G2/M phase arrest (G2) [14]: 19.1%; apoptotic cells (Annexin V–FITC positive cells) [15]: 40% |
